Shown are actives, neighbours in structure and some others; about 1.6% of the full set was active somewhere.
Dynein cargo inh: dynein cargo transport inhibition; 3617.4 mouse cells, GR-EGFP nuclear translocation imaging; test concentration mostly 20 µM; stimulated with dexamethasone, 1 µM; hits give low values; z-score, hits read low; 0.47% of 220,000 active; AID 1381;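 active means plate z-score of nuclear minus cytoplasmic receptor signal below a set negative limit, without overly bright fluorescence or cell loss, cut at about -3.5 in these data, passing the limit was not always enough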;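 further: z-score of nuclear minus cytoplasmic ring GR-EGFP intensity difference per well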
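Also added – dexamethasone, 1.0 µM final · Buffer or medium – tet-free, stripped-serum medium · Schedule – induction 48 h, compound 1 h, agonist 30 min · Detection – formaldehyde fixation, Hoechst nuclear stain, 10x automated fluorescence imaging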
B2AR ag: human beta-2 adrenergic receptor agonism by FAP. P07550. Am2.2-beta2AR cells, FAP receptor internalization, flow cytometry. response, % (concentration not given with the values). 0.43% of 340,000 active. AID 504454;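 active means response above a set limit, near 3 SD of response in nonfluorescent compounds, cut at about 42% in these data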
TLR4-MyD88 BLA: TLR4-MyD88 interaction inhibition in cells | O00206+Q99836 | HeLa CL3-4 TLR4/MyD88 BLA complementation, FRET ratio | inhibition, % at 8.4 µM | 0.18% of 200,000 active | AID 861; in the data active means inhibition above about 25%;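 further: 0% = vehicle and 100% = reference inhibitor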
NOD2 RIPK2 PPI: inhibitors of human NOD2-RIPK2 interaction; CHO BLA complementation NOD2-RIPK2, CCF4 ratio; inhibition, % at 4.98 µM; 0.38% of 360,000 active; AID 624267; in the data active means inhibition above about 21%;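 further: 0% = vehicle only and 100% = reference blocker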
TLR9-MyD88 inh: inhibitors of human TLR9-MyD88 binding | Q9NR96+Q99836 | CHO BLA complementation TLR9-MyD88, CCF4 FRET ratio | inhibition, % at 4.98 µM | 0.21% of 340,000 active;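 active means inhibition above the mean over all tested compounds plus 3 SD, cut at about 21% in these data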;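 further: 0% = DMSO only wells and 100% = clavulanate BLA inhibitor control wells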
ABHD5 PLIN5 PPI: blocks binding of human ABHD5 to perilipin-5. Split G. princeps luciferase complementation, luminescence, 4 h. inhibition, % at 4 µM. 0.78% of 360,000 active. AID 602281;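 active means inhibition above the mean inhibition across every tested compound plus 3 SD, cut at about 22% in these data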;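 further: 0% = DMSO only wells and the 100% control is not disclosed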
Target sequence (Q00G26 whole entry, looked up): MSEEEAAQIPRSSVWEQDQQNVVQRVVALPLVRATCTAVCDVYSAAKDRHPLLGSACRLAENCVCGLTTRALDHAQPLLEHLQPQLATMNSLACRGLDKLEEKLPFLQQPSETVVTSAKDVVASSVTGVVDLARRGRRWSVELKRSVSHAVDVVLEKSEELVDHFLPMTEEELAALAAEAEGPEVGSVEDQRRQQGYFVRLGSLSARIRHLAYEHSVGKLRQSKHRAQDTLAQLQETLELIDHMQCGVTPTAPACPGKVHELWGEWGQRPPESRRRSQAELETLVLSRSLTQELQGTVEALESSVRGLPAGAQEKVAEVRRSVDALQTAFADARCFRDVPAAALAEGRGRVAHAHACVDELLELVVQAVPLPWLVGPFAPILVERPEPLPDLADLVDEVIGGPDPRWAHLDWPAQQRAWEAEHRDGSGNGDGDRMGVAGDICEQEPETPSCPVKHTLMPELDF
Target sequence (Q8WTS1 whole entry, looked up): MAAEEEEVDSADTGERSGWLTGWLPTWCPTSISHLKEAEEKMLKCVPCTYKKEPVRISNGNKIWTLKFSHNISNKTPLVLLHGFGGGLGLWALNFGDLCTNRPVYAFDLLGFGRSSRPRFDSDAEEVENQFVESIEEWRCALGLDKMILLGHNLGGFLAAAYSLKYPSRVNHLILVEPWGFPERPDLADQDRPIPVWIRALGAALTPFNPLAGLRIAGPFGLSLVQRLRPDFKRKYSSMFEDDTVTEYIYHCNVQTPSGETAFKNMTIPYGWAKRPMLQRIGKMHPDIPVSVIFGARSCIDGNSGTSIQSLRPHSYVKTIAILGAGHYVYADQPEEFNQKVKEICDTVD
Dynein confirm: dynein cargo transport inhibition, confirmation; shares compounds with Dynein cargo inh; 3617.4 GR-EGFP nuclear translocation imaging, dexamethasone-induced; calls only at 20 µM; 69% of 1,000 active;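 active means inhibition of receptor movement into the nucleus at or above a set limit in both runs, with normal cell brightness and cell count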;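 further: dexamethasone at 1 µM final in well for 30 min; nuclear minus cytoplasmic GR-EGFP mean intensity difference in channel 2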
Starred values were filed as active, the others as inactive; i = inactive; . = no result shown; + = active, no number.

SMILES	Dynein cargo inh	B2AR ag	TLR4-MyD88 BLA	NOD2 RIPK2 PPI	TLR9-MyD88 inh	ABHD5 PLIN5 PPI	Dynein confirm
COc1ccc(OC(=O)N(C)C[C@@H]2OCc3cn(nn3)CCCC(=O)N([C@@H](C)CO)C[C@H]2C)cc1	.	.	.	-4.6	-0.9	0.8	.
O=C1NC(=S)N/C1=C/c1cccnc1	0.948	7.8	.	-11.0	-4.9	-1.4	.
COc1ccc(NC(=O)C2CCCN2S(=O)(=O)c2cccs2)c([N+](=O)[O-])c1 (configuration not stated)	.	4.3	.	14.0	-3.4	-2.8	.
CCCN(CCC)C(=O)c1cc([N+](=O)[O-])cc2c1-c1ccc([N+](=O)[O-])cc1C2=C(C#N)C#N	-4.62*	.	.	.	.	.	+
CCCCCCN(C(=O)CCl)c1ccccc1	-4.72*	14.5	.	-3.3	7.5	12.1	+
N#C/C(=C\c1cccs1)C(=O)c1ccccc1Cl	-4.93*	54.4*	.	.	.	.	+
CC1C/C(=C/c2ccco2)C(=O)/C(=C/c2ccco2)C1 (configuration not stated)	-3.73	.	-0.2	.	.	.	+
Cc1cc(C(=O)CCl)c(C)n1Cc1ccco1	-6.01*	7.0	-11.0	5.1	-5.5	11.2	+
CCCN(CC1CC1)C(=O)COC(=O)c1oc2c(F)cccc2c1C	.	4.0	.	-3.5	-2.1	5.1	.
COC(=O)Cn1cnc2c(nnn2-c2cccc(OC)c2)c1=O	.	4.3	.	-2.6	4.7	-7.9	.
COc1ccc(Nc2ccccc2N)cc1	-5.13*	5.4	-2.7	-1.6	-2.3	3.2	i
COc1ccc(-n2nc3c(N4CCC(C(=O)NCCc5ccco5)CC4)nnc(C)c3c2C)cc1	.	1.5	.	0.5	-5.3	17.4	.
CCCc1[nH]n(-c2ccc(F)cc2)c(=O)c1C=NCC1CCCO1 (configuration not stated)	-0.441	-7.0	-4.9	-6.9	0.3	8.6	.
Cc1ccc(S(=O)(=O)NC(=O)C2(C)CCN2C(=O)CC2CCCC2)nc1 (configuration not stated)	.	.	.	-2.0	.	-8.8	.
Cc1cccc(C)c1NC(=O)C(c1ccncc1)N1CCN(C)CC1 (configuration not stated)	.	.	.	-25.5	.	1.8	.
O=C(OCn1ncc(Br)c(Br)c1=O)c1ccc(F)cc1	-5.1*	77.9*	16.5	74.3*	34.5*	14.3	+
CC1=C(C(=O)N2CCOCC2)CC(CC(=O)NCc2cccs2)C(=O)N1Cc1ccccc1 (configuration not stated)	.	.	.	-0.2	.	2.6	.
C[C@@H](O)Cc1cn(CC(=O)NCCCCCCCCCCC(=O)N2CCNCC2)nn1	.	-2.6	.	-4.3	3.2	-0.3	.
CC(C(=O)NC(C)(C)C)n1c(C(c2ccccc2)c2ccccc2)nc2ccccc21 (configuration not stated)	.	.	.	-10.7	.	-8.3	.
CCC(=O)OCCNc1cc(SCCC(=O)OC)c2nonc2c1[N+](=O)[O-]	-5.62*	76.9*	-1.9	-9.1	-4.7	-13.8	+
O=C(CCl)N(c1ccccc1)c1ccccc1	-4.51*	2.8	-8.6	5.8	6.8	7.3	+
CCCCCNC(=O)C(c1cc2ccccc2o1)n1c(=O)c(-c2ccccc2)nc2ccccc21 (configuration not stated)	.	.	.	-12.6	.	-24.8	.
O=S(=O)(c1ccccc1F)N1CCN(Cc2cc3c(cc2O)OCO3)CC1	.	-9.3	.	-14.0	0.4	16.4	.
O=C(Cn1ccc2ccccc2c1=O)NCCC(=O)N1CCN(c2cccc(Cl)c2)CC1	-0.274	0.2	-4.2	-3.1	-6.7	5.2	.
Cc1cc(C)c2c(=O)n(CC(=O)NCCCN3CCN(c4ccccc4F)CC3)sc2n1	-7.91*	.	7.1	.	.	.	+

Bioassay records deposited in PubChem by several laboratories.
